9 molecules from ChEMBL document CHEMBL3243963, “Drugs derived from cannabinoids. 7. Tachycardia and analgesia structure-activity relationships in delta9-tetrahydrocannabinol and some synthetic analogues” (J Med Chem, 1978) can be followed below.

The test system of one data set is Rattus norvegicus. The experiment in a line: Toxicity in ip dosed Wistar rat assessed as tachycardia. Type of data set: organism-based. The following applies: in vivo. The essentials:
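Conscious rats on a warming plate, with rectal temperature kept below 39 °C. Heart rate taken from tail pulse sound (piezo contact microphone, tachograph). Agents given ip in absolute ethanol or distilled water according to solubility. Maximum heart-rate increase plotted against log dose. ED50 with 95% confidence limits by computerized Litchfield–Wilcoxon. Five, six or twelve rats per dose depending on compound.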

Data set [1] relates to Mus musculus. The data set can be described thus: Analgesic activity in po dosed mouse by hot plate test. In kind it is functional. The essentials: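 Mouse hot-plate antinociception after oral dosing, ten mice per dose. ED50 with 95% confidence limits by computerized Litchfield–Wilcoxon method.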
On the technique in general: In hot-plate and tail-flick tests a longer latency is read as antinociception.

Data set [2] has as its system Mus musculus. The experiment in a line: Analgesic activity in po dosed mouse by anti-writhing test. In kind it is functional. The gist of the method: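 Mouse antiwrithing test after oral dosing, five mice per dose. ED50 (half-maximal effect dose) with 95% confidence limits by computerized modification of Litchfield–Wilcoxon.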
(In writhing tests, fewer writhes than in controls are read as antinociception.)

What is called ED50 is the dose that gives a 50% effect, or the effect in half of the subjects.

A value given as a limit tells only on which side of the number the result lay.

On to `C#CCN1CCC2=C(C1)c1c(OC(=O)C(C)CCN3CCCCC3C)cc(C(C)C(C)CCCCC)cc1OC2(C)C.Cl` (stereo unspecified), for which the Activity entry in the data set on Rattus norvegicus is recorded as “Dose-dependent effect”. Besides, the ED50 is 0.53 mg/kg in the data set with Rattus norvegicus, 3.8 mg/kg with Mus musculus [1] and 7.3 mg/kg in the data set on Mus musculus [2].
In the case of `Br.CCCCCc1cc(OC(=O)CCCN2CCOCC2)c2c(c1)OC(C)(C)[C@@H]1CCC(C)=C[C@@H]21`, the Activity entry with Rattus norvegicus is on record as “Dose-dependent effect”. The ED50 is 0.092 mg/kg in the data set on Rattus norvegicus, 168 mg/kg with Mus musculus [1] and > 40 mg/kg with Mus musculus [2].
On to `CCCCCC(C)C(C)c1cc(OC(=O)CCCN2CCCCC2)c2c(c1)OC(C)(C)C1=C2CC(C)CC1.Cl` (stereo unspecified), for which the Activity result with Rattus norvegicus is “Dose-dependent effect”. Also, the values for the median effective dose (ED50) with Rattus norvegicus, in the data set on Mus musculus [1] and in the data set with Mus musculus [2] were 1.92 mg/kg, 15 mg/kg and 25.9 mg/kg, respectively.
Turning to `Br.CCCCCC(C)C(C)c1cc(OC(=O)CCCN2CCOCC2)c2c(c1)OC(C)(C)C1=C2CC(C)CC1` (stereo unspecified), the Activity result in the data set on Rattus norvegicus is given as “Dose-dependent effect”. Further, the median effective dose (ED50) in the data set with Rattus norvegicus amounted to 2.13 mg/kg; with Mus musculus [1], 0.5 mg/kg; with Mus musculus [2] it was 2.3 mg/kg.
For the molecule `C#CCN1CCC2=C(C1)c1c(OC(=O)C(C)CCN3CCCCC3)cc(C(C)C(C)CCCCC)cc1OC2(C)C.Cl` (stereo unspecified), in the data set with Rattus norvegicus, the Activity entry is “Dose-dependent effect”. The values for the median effective dose (ED50) with Rattus norvegicus, in the data set on Mus musculus [1] and in the data set with Mus musculus [2] were 0.4 mg/kg, 4.6 mg/kg and 12.2 mg/kg, respectively.
On the same counts, the results for `C#CCN1CCC2=C(C1)c1c(O)cc(C(C)C(C)CCCCC)cc1OC2(C)C` (stereo unspecified) are “Dose-dependent effect”, 0.061 mg/kg, 7.7 mg/kg and 4.3 mg/kg.
The matching figures for `CCCCCC(C)C(C)c1cc(O)c2c(c1)OC(C)(C)C1=C2CC(C)CC1` (mixture of isomers): “Dose-dependent effect”, 0.31 mg/kg, 9.3 mg/kg and 3 mg/kg.
Regarding `CCCCCc1cc(O)c2c(c1)OC(C)(C)[C@@H]1CCC(C)=C[C@@H]21` [DRONABINOL], the Activity entry in the data set with Rattus norvegicus is on record as “Dose-dependent effect”. Also, the median effective dose (ED50) is 0.062 mg/kg with Rattus norvegicus, > 100 mg/kg in the data set on Mus musculus [1] and 43 mg/kg in the data set on Mus musculus [2].
Regarding `C#CCN1CCC2=C(C1)c1c(OC(=O)CCCN3CCCCC3)cc(C(C)C(C)CCCCC)cc1OC2(C)C.Cl` (stereo unspecified) [NABITAN HYDROCHLORIDE], the Activity entry with Rattus norvegicus was “Dose-dependent effect”. Moreover, the ED50 was determined as 0.11 mg/kg with Rattus norvegicus, 5.3 mg/kg in the data set on Mus musculus [1] and 12 mg/kg in the data set with Mus musculus [2].
